# Assay results taken from ChEMBL document CHEMBL5696444 (Nat Commun, 2017).
# Active and inactive are the calls of the source. The calls are words filed in the database; no cut-off is given here.
# How the values were obtained:
# [1] = target: Dual specificity protein kinase CLK2 (Homo sapiens, UniProt P49760); test: Inhibition of N-terminal FLAG-tagged human CLK2 using ULight MBP peptide as substrate incubated for 10 mins in presence of ATP incubated for 45 mins by LANCE Ultra kinase assay
# [2] = target: Dual specificity protein kinase CLK1 (Homo sapiens) (UniProt P49759); test: Inhibition of CLK (unknown origin) in human HCT-116 cells assessed as phospho SR level at 10 uM incubated for 6 hrs by immunoblot analysis; format: cell-based
# Chain of Dual specificity protein kinase CLK1 (Homo sapiens) (P49759 whole entry, looked up): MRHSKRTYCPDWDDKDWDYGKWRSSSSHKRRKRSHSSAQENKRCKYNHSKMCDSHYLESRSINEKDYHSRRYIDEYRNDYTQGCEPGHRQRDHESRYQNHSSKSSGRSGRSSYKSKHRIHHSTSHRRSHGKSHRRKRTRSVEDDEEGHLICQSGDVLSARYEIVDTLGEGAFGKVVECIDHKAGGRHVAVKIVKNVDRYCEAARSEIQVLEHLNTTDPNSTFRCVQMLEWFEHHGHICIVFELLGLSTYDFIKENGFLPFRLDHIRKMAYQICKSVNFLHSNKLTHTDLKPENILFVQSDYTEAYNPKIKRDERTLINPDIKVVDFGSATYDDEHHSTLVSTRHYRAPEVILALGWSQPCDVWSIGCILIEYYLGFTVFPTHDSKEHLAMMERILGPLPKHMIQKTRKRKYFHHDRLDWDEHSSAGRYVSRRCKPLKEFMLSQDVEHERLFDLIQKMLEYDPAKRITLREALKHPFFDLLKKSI
# Method in brief: (§1)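 HCT116 cells were exposed to compound for 3 or 6 h, then lysed in 1× SDS sample buffer (0.16% SDS, Tris-HCl pH 6.8) and boiled 5 min. Lysates were run on 5–15% or 4–12% gradient gels and transferred to nitrocellulose or PVDF. Membranes were blocked in 5% milk or 3% BSA/TBS-T and probed overnight at 4 °C with anti-SR protein (16H3) or anti-phospho-SR (1H4, 1/1000), with GAPDH as loading control.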
# HCT-116 = test: Cytotoxicity against human HCT-116 cells assessed as inhibition of cell viability incubated for > 24 hrs; format: functional
# [3] = target: Dual specificity protein kinase CLK1 (Homo sapiens) (UniProt P49759); test: Inhibition of CLK (unknown origin) in human HCT-116 cells assessed as SRSF4 level at 10 uM incubated for 6 hrs by immunoblot analysis; format: cell-based; method in brief: as §1
# [4] = target: Dual specificity protein kinase CLK1 (Homo sapiens) (UniProt P49759); test: Inhibition of CLK (unknown origin) in human HCT-116 cells assessed as SRSF6 level at 10 uM incubated for 6 hrs by immunoblot analysis; format: cell-based; method in brief: as §1
# [5] = target: Dual specificity protein kinase CLK1 (Homo sapiens) (UniProt P49759); test: Inhibition of CLK (unknown origin) in human HCT-116 cells assessed as SRSF1 level at 10 uM incubated for 6 hrs by immunoblot analysis; format: cell-based; method in brief: as §1
# Chain of Dual specificity protein kinase CLK2 (P49760 whole entry): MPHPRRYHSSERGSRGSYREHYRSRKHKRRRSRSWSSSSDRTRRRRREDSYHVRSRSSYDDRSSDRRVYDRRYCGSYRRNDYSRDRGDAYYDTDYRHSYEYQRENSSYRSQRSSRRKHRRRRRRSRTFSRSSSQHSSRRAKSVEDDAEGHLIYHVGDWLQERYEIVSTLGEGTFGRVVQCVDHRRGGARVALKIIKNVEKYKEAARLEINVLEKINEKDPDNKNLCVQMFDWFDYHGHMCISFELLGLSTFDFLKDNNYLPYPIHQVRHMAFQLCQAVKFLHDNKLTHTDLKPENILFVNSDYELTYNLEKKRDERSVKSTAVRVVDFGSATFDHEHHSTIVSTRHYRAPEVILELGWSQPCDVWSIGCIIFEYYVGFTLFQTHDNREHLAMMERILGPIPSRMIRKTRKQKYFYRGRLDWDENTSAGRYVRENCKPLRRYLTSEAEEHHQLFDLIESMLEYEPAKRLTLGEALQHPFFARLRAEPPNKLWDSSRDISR
compound,measurement,setting,value
CCN1CCN(C(=O)C(C)(C)c2ccc(C(=O)Nc3cn4cc(-c5ccncc5)ccc4n3)cc2)CC1,IC50,[1],15 nM
CC(C)(C(=O)N1CCNCC1)c1ccc(C(=O)Nc2cn3cc(-c4ccncc4)ccc3n2)cc1,IC50,[1],150 nM
CC(C)(CCc1nn[nH]n1)c1ccc(C(=O)Nc2cn3cc(-c4ccncc4)ccc3n2)cc1,IC50,[1],50 nM
CCOC(=O)c1c(/C(C#N)=C\N)c2ccc(Cl)c(Cl)c2n1C,inhibition,[2],Active
same,GI,HCT-116,>50 µM
same,inhibition,[3],Active
same,inhibition,[4],Active
same,inhibition,[5],Active
CC(C)(CCc1nn[nH]n1)c1ccc(C(=O)Nc2cn3cc(C(F)(F)F)ccc3n2)cc1,IC50,[1],360 nM
